Screens as filed in PubChem.
Mdm2 MdmX PPI: human Mdm2/MdmX binding inhibition; 330,000 compounds, 3% hits; O15151+Q00987; SaOS-2 split-luciferase Mdm2/MdmX complementation, luminescence; inhibition, % at 8 µM;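 active = inhibition of at least 50% at 8 µM in the primary screen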
CSC inhib: cancer stem cell inhibition; AID 2717; 300,000 compounds, 1.1% hits; cancer stem cell-like cells viability, luminescence; inhibition, % at 7.5 µM; in the data active = inhibition above about 75%; inconclusive = no clear call, values can overlap the other calls; tested in HMLE shEcad cells
SKKanGAS inh: inhibitors of SKKanGAS S. pyogenes growth in kanamycin (SK-promoter or general growth effect) | BacTiter-Glo, 6 h | inhibition, % at 7.5 µM | 300,000 compounds, 1.3% hits | AID 1662;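 active = mean replicate score, as percent of positive control median, at least 50; inconclusive = mean below 50 but one replicate at or above 50; inactive = mean and every replicate below 50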;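 note: strain carries kanamycin resistance gene driven by streptokinase promoter and grows in 40 µg/ml kanamycin; loss of luminescence reflects streptokinase promoter inhibition or plain growth inhibition; 0% = median of DMSO wells and 100% = positive control at its reference dose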
Calb FLC: affects C. albicans growth with fluconazole; C. albicans CaCi-2 (fluconazole-resistant clinical isolate) + fluconazole, Alamar Blue growth, 48 h; growth inhibition, % (no concentration beside the values); 300,000 compounds, 0.57% hits; AID 1979;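 active = growth inhibition above about 58% in most replicates, limit read from the data, passing the limit was not always enough; inconclusive = exactly half the replicates above a set limit; inactive = most replicates below a set limit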;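 note: all wells also contain fluconazole at 8 µg/ml as a sub-toxic cotreatment; 0% = median of DMSO wells and 100% = median of geldanamycin control wells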
Beta cell apopt: blocks beta cell apoptosis. INS-1E cytokine-induced death, ATP luminescence, 48 h; percent of positive-control rescue, neutral wells zero. protection from apoptosis, % (test concentration not listed). 300,000 compounds, 0.8% hits. AID 435005;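 active = Every replicate reaches about 75%, or at least half do and their mean reaches it too, limit read from the data; inconclusive = At least half of replicates reach the limit but their mean does not; inactive = Under half of replicates reach the limit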;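 note: 0% = cytokine-treated negative control wells and 100% = positive control rescue; higher means more ATP so stronger rescue from cytokine killing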
T cruzi inh: blocks replication of Trypanosoma cruzi; 300,000 compounds, 1.4% hits; T. cruzi beta-gal in NIH3T3, luminescence, 90 h; inhibition, % (test concentration not listed);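 active = mean inhibition across valid replicates above about 55%, limit read from the data; inconclusive = mean below that limit but half or more replicates reach it; inactive = mean below it, under half of replicates reach it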;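 note: signal also drops with host cell toxicity which is not excluded here; 0% = plate median of DMSO wells and 100% = zero luminescence signal; higher percent means less beta-gal luminescence so fewer parasites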
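System: mouse NIH/3T3 fibroblasts infected with β-gal-expressing T. cruzi Tulahuen C4 / Input: NIH/3T3 cells, 5,000 per well / Buffer or medium: Low-serum DMEM with 2% FBS / Probe or stimulus: 5000 reporter trypomastigotes per well / Schedule: ≥90 h infection period, 3 h prior cell attachment / Measured by: GalScreen luminescence, 60 min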
Mdm2-MdmX conf: confirmation of human Mdm2/MdmX interaction inhibitors; shares compounds with Mdm2 MdmX PPI; Mdm2-MdmX binding, luminescent assay; inhibition, % at 8 µM; 10,000 compounds, 55% hits; AID 489028; in the data active = inhibition above about 40%
FLuc counter: counter-screen for Mdm2/MdmX inhibitors: full-length luciferase | shares compounds with Mdm2 MdmX PPI | SaOS-2 full-length luciferase counterscreen, luminescence | inhibition, % at 8 µM | 6,200 compounds, 77% hits | AID 504607;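 active = mean inhibition at 8 µM reaching about 37%, which flags the compound as non-specific, limit read from the data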;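 note: p53-null SaOS-2 cells with luciferase driven by a doxycycline-inducible promoter; compound on cells about two nights before reading with doxycycline added after day one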
Active calls of the source: *; ? = inconclusive; . = no result given; + = active, no number. This is a sample that favours compounds with a hit; in the whole collection about 5.7% have one here.

SMILES	Mdm2 MdmX PPI	CSC inhib	SKKanGAS inh	Calb FLC	Beta cell apopt	T cruzi inh	Mdm2-MdmX conf	FLuc counter
COc1cc(CN2CCN(C(=O)CC(C)C)CC2)c([N+](=O)[O-])cc1OC	-2	10	-1	-4	-13	-6	.	.
Cc1cc2occ(CC(=O)NCc3cccs3)c2cc1C(C)C	8	-12	3	-13	-7	36	.	.
COc1ccc(N(C(=O)Cc2cccs2)C(C(=O)NC2CCCC2)c2ccncc2)cc1OC (stereo not given)	17	-7	-1	-1	-1	3	.	.
CCOC(=O)C1CCCN(C(=O)c2ccc3nc(-c4cccc(OC)c4)oc3c2)C1 (stereo not given)	53*	51	1	-3	3	-7	79*	113*
O=c1c2ccccc2nc(/C=C/c2cc(Br)ccc2O)n1CCCO	89*	52	16	6	-13	1	74*	27
CC(=O)c1ccc(NC(=O)c2cn(-c3ccccc3)nc2-c2ccncc2)cc1	-18	8	-5	0	1	26	.	.
Cc1ccc(-c2nn(-c3ccccc3)cc2C(=O)N2CCN(c3ccccn3)CC2)cc1	14	-3	4	-14	4	17	.	.
Cc1cc(C)n(-c2nc(SCCN(C)C)c3c4c(sc3n2)COC(C)(C)C4)n1	54*	8	16	6	23	65*	58*	53*
O=C1N(c2ccccc2C(F)(F)F)OC1(Cc1ccccc1)c1ccccc1 (stereo not given)	92*	57	.	.	-10	.	67*	52*
CCN(CC)CCN(C(=O)c1ccc([N+](=O)[O-])cc1)c1nc2ccc(OC)cc2s1	-26	-19	-5	-11	-3	43	.	.
O=c1oc2cc(O)ccc2c2oc3cc(O)ccc3c12	6	18	-3	-14	.	-6	.	.
Cc1ccc(S(=O)(=O)c2nc(S(=O)(=O)c3ccccc3)sc2N2CCN(CCO)CC2)cc1	53*	.	-5	2	.	19	11	.
COc1ccc(-c2c3c(nc4sc5c(=O)[nH]c(C)nc5c24)CCC3)cc1	67*	-1	5	8	28	5	12	.
COc1ccc(C(=O)/C=C/C(=O)N(CC(=O)NC2CCCCC2)CC2CCCO2)c(O)c1 (stereo not given)	60*	4	-36	47	49	50	29	.
COc1ccc(NC(=S)N(CCc2c(C)[nH]c3ccc(C)cc23)Cc2cccs2)cc1	24	19	12	-17	.	21	.	.
CCn1ncc(C2=NOC(C(=O)NCc3ccccc3)C2)c1C (stereo not given)	62*	69	7	2	6	-71	52*	84*
COc1ccc(-n2nc(C#N)c(Cl)cc2=O)cc1	100*	.	.	.	.	.	100*	53*
CCCc1ccc2oc(C(=O)N(Cc3nccn3C)C(C)C)c(C)c2c1	-1	39	-10	3	3	13	.	.
Cc1nn(Cc2ccc(Cl)cc2Cl)c(C)c1NC(=O)CCl	78*	-6	-4	0	-9	-10	92*	62*
CC(C)OC(=O)c1sc2nc(-c3ccccc3)ccc2c1N	52*	7	-11	13	4	19	45*	180*
Cc1nc(NCc2ccco2)c2oc3ccccc3c2n1	8	-10	-3	-10	6	-4	.	.
O=C(Nc1cccc(Cl)c1)C1C2CCC3C(CCC21)C3(Cl)Cl (stereo not given)	69*	-13	3	-15	6	44	13	.
COCCCNC(=O)c1ccc(Cn2c(=O)c3ccccc3n(Cc3ccc(C)cc3)c2=O)cc1	56*	-1	11	-6	-4	18	24	.
CCOC(=O)c1ccc(NC(=O)c2nc[nH]c2C(=O)N[C@H](C)c2ccccc2)cc1	60*	46	78*	-10	8	15	18	.
CC1(C(=O)N2CCN(C(=O)c3ccco3)CC2)CC1(Br)Br (stereo not given)	-2	-1	-2	0	1	-8	.	.
SMILES	Mdm2 MdmX PPI	CSC inhib	SKKanGAS inh	Calb FLC	Beta cell apopt	T cruzi inh	Mdm2-MdmX conf	FLuc counter
Nc1c(C(=O)NCc2ccc(F)cc2)c2nc3ccccc3nc2n1CCCN1CCOCC1	54*	?	20	2	-8	24	20	.
Cc1[nH]c2ccccc2c1NC(=O)CN1CCN(c2cccc(C(F)(F)F)c2)CC1	11	.	.	.	-10	.	.	.
CCn1c(=O)c([N+](=O)[O-])c(Cl)c2ccccc21	99*	?	12	-4	77*	71*	97*	55*
O=C(Nc1cccc([N+](=O)[O-])c1)c1cc2ccccc2cc1O	93*	89*	74*	40	100*	-10	75*	31
COc1cc(CNCCc2c[nH]c3ccccc23)ccc1OCc1ccccc1F	90*	+	-2	0	21	55*	18	.
O=C(CNC(=S)N(Cc1ccccc1)Cc1cccnc1)NCc1ccccc1	14	-6	-5	6	2	54	.	.
Cn1cc(CNCc2cn(C)nc2-c2ccc(C3CCCCC3)cc2)cn1	25	.	-5	-3	0	26	.	.
Cc1c(C)c2ccc(OCC(=O)N(C)C)c(C)c2oc1=O	-28	-2	-3	-2	2	0	.	.
COc1ccc(/C(C)=N/NC(=O)c2nnn(-c3nonc3N)c2-c2cccs2)cc1	59*	-4	-3	2	-1	6	-2	.
COc1ccc(C(=O)COC(=O)CNC(=O)c2ccc(Cl)cc2Cl)c(OC)c1	10	-10	-3	7	-7	-6	.	.
O=C(N/N=C(\c1ccccc1)c1cccnc1)c1ccc(O)cc1	13	-8	-4	-1	-1	-6	.	.
CCOC(=O)c1sc2ncn(CC(=O)Nc3cc(C)on3)c(=O)c2c1C	55*	.	.	.	.	.	-10	.
O=C(Nc1nc2ccccc2s1)c1ccccc1	-210	0	5	-7	12	-1	.	.
O=C(O)c1ccc(/C=C/c2ccc3cccc(O)c3n2)cc1	5	.	3	64	.	-19	.	.
COc1ccc2[nH]c3c(c2c1)CCNC3c1ccc([N+](=O)[O-])o1 (stereo not given)	19	21	4	-17	4	14	.	.
COC(=O)CCCC1=CC2=CC(=O)C(C)(OC(=O)c3cccs3)C(=O)C2=CN1CCN1CCOCC1 (stereo not given)	-19	-12	3	6	-4	-2	.	.
O=C(c1nc2ccccn2c1CNCCn1ccc2ccccc21)N1CCOCC1	-4	.	10	2	0	9	.	.
Cc1cc(C)nc(SCC(=O)Nc2ncc(Cc3ccc(Cl)c(Cl)c3)s2)n1	52*	11	-6	0	23	14	13	.
